Shown are actives, neighbours in structure and some others; about 1.1% of the full set was active somewhere.
CAL PDZ FP-1: inhibitors of human CAL PDZ peptide binding; purified CAL PDZ, TMR-peptide fluorescence polarization, 1 h; hit rate 0.02% among 330,000; AID 504414; Q9HD26; inhibition, % at 20 µM;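 active = highest replicate inhibition of at least 40%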
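System: tagged CAL PDZ domain. Schedule: 1 h room-temperature incubation prior to read. Signal: fluorescence polarization (mP). Measure: percent inhibition from loss of millipolarization.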
Cneo AK release: Cryptococcus neoformans lysis via adenylate kinase release | C. neoformans lysis, adenylate kinase release luminescence, 4 h; normalised: neutral wells 0, clomiphene wells 100 | lysis activity, % at 15 µM | hit rate 0.2% among 360,000;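 active = mean lysis activity across replicates of at least 80%, whatever share of replicates individually reach that level; inactive = mean lysis activity below 80%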
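Test system: log-phase Cryptococcus neoformans yeast cells; Quantity: yeast cell density of 5 × 10^6 cells/mL; Buffer or medium: YPD; Doses: single compound concentration per well; Timing: 4 h at 37 °C static, read 1 h later; Measured by: AK luminescence; Read-out basis: lysis from increased AK signal; Control set: Clomiphene as positive control.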
CAL PDZ FP-2: inhibitors of human CAL PDZ peptide binding; Q9HD26; purified CAL PDZ, TMR-peptide fluorescence polarization, 1 h; inhibition, % at 24.9 µM; hit rate 0.92% among 300,000;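 active = mean inhibition of at least 30% with at least half of replicates also reaching 30%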
PglD DTNB: blocks C. jejuni PglD acetyltransferase activity; purified PglD enzyme, DTNB colorimetric CoA detection; inhibition, % at 12.5 µM; hit rate 0.098% among 360,000; AID 602405; in the data active = inhibition above about 16%, passing the limit was not always enough
miR122 inh: miR-122 inhibition in Huh7 cells; Huh7 miR-122 Renilla luciferase sensor, 48 h; neutral wells = 0, positive control = 100; hit rate 0.3% among 340,000; activation (reporter increase), % at 12.5 µM;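 active = mean replicate activation score at least 90 and every replicate individually at or above 90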;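 also: higher luciferase means less miR-122 activity so hits act as miR-122 inhibitors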
Hits are given with their value; - = inactive; . = no result shown; [ ] = dose if it differs, or a comment.

SMILES	CAL PDZ FP-1	Cneo AK release	CAL PDZ FP-2	PglD DTNB	miR122 inh
COc1cc2c(c(OC)c1OC)-c1ccc(SC)c(=O)cc1C(NC(=O)C(F)(F)F)CC2 (stereo unspecified)	-	.	-	.	-
C[C@H]1CN([C@@H](C)CO)C(=O)Cc2cc(NC(=O)C3CCCCC3)ccc2O[C@H]1CN(C)S(=O)(=O)c1ccc(Cl)cc1	.	-	.	-	-
CCCNc1nc2c(c(=O)[nH]c(=O)n2C)n1Cc1cccc(Br)c1	.	-	36	-	-
O=C(c1cccc(S(=O)(=O)N2CCCC2)c1)N1CCOCC1	-	-	.	-	-
CCOC(=O)c1cc2nc(OCC)nc(OCC)c2[nH]1	-	-	41	-	-
O=C(NCC(c1ccc(F)cc1)N1CCOCC1)c1ccccc1F (stereo unspecified)	-	.	-	.	.
CC1=CC=CC2=NC(=O)CC(C)(C(=O)N(CC(=O)NC3CCCC3)c3ccc(F)cc3)N12 (stereo unspecified)	-	-	-	-	-
CCCN(CCC)CC(C)(C)NS(=O)(=O)c1ccc(Cl)cc1	-	-	69.8	-	-
Fc1ccccc1Cn1cc(C(=S)N2CCOCC2)c2ccccc21	-	-	-	-	247
C[C@@H]1CN([C@@H](C)CO)S(=O)(=O)c2ccc(C#C[C@@H](C)O)cc2O[C@H]1CN(C)CC1CC1	.	.	.	.	-
CCS(=O)(=O)NCC[C@H]1CC[C@H](NS(=O)(=O)c2cccc(F)c2)[C@H](CO)O1	.	110.2	.	-	.
C[C@@H]1CN([C@@H](C)CO)C(=O)Cc2cc(NC(=O)Cc3cn(C)c4ccccc34)ccc2O[C@H]1CN(C)C(=O)Nc1ccc(F)cc1	.	.	.	.	-
COc1ccc(N(CC(=O)NCCSC2CCCCC2)S(=O)(=O)c2ccccc2)c(OC)c1	-	-	-	-	-
Cc1noc(C)c1S(=O)(=O)Nc1ccc2c(c1)C(=O)N([C@H](C)CO)C[C@@H](C)[C@H](CN(C)Cc1ccccc1)OCCCC[C@H](C)O2	.	101	.	-	-
C[C@@H]1CCCCO[C@@H](CN(C)Cc2ccc(C(F)(F)F)cc2)[C@@H](C)CN([C@@H](C)CO)C(=O)c2cc(NS(=O)(=O)c3cn(C)cn3)ccc2O1	.	91	.	-	-
Cc1ccnc(SCC(=O)Nc2sccc2C#N)n1	-	-	39	-	-
C[n+]1cccc2cccc([O-])c21	-	.	-	.	.
O=C(C[C@H]1C[C@@H]2c3cc(NS(=O)(=O)c4ccc(F)cc4)ccc3O[C@@H]2[C@H](CO)O1)NCc1ccc(-c2ccccc2)cc1	.	-	.	-	-
C/C(=N\NC(=O)c1ccc2c(c1)OCO2)c1ccc(C(=O)O)s1	-	.	-	.	.
COc1cc(NS(=O)(=O)c2ccc(NC(=O)c3ccco3)cc2)nc(OC)n1	-	-	.	-	-
COc1ccc(-c2noc(-c3ccccc3C(=O)NCC3CCCO3)n2)cc1 (stereo unspecified)	-	.	70	.	.
N#Cc1ccc(NC(=S)NCCN2CCOCC2)cc1	-	-	91	-	-
COC(=O)[C@@]1(Cc2ccccc2)COC(c2ccc(OCCCO)cc2)=N1	.	-	.	-	.
COc1ccc(S(=O)(=O)N(CCc2ccccc2)CC(=O)N2CCOCC2)cc1	-	-	-	-	125.2
C[C@@H]1CN([C@@H](C)CO)C(=O)Cc2cc(NC(=O)CCCCCC(=O)Nc3ccccc3N)ccc2O[C@H]1CN(C)C(=O)NC1CCCCC1	.	-	.	-	-
SMILES	CAL PDZ FP-1	Cneo AK release	CAL PDZ FP-2	PglD DTNB	miR122 inh
COc1ccc(CC(NC(C)=O)C(=O)NC2CCN(C(=O)c3ccc([N+](=O)[O-])cc3)CC2)cc1OC (stereo unspecified)	-	-	77	-	-
COc1ccc(NS(=O)(=O)c2ccc(O)c(C(=O)OCC(=O)N3CCCCC3)c2)cc1	-	-	39	-	-
COc1ccc(NC(=O)Nc2ccc3c(c2)C(=O)N([C@H](C)CO)C[C@@H](C)[C@@H](CN(C)Cc2ccccc2)O3)cc1	.	-	.	-	-
Cc1noc(C)c1S(=O)(=O)N(C)C[C@H]1OCCCC[C@@H](C)Oc2ccc(NC(=O)CCCCCC(=O)Nc3ccccc3N)cc2C(=O)N([C@@H](C)CO)C[C@@H]1C	.	97	.	-	-
O=C(C[C@H]1CC[C@@H]2[C@H](COC[C@H](O)CN2C(=O)c2ccccc2)O1)Nc1nccs1	.	-	.	-	-
O=C(Nc1ccc(Cl)cc1)N1CCc2ccccc2C1	-	.	43.4	.	-
CCCC(=O)Nc1ccc2c(c1)OC[C@H](C)N(CCC)C[C@H](C)[C@@H](OC)CN(C)C2=O	.	-	.	-	.
O=C(N/N=C/c1ccc(O)cc1O)C(=O)N/N=C/c1ccc(O)cc1O	-	-	-	-	.
Cc1ccc(S(=O)(=O)N/N=C/c2ccc(OCC(=O)Nc3ccccc3Cl)cc2)cc1	-	-	.	-	219
C/C=C/c1ccc([C@H]2[C@@H](CO)N(C(=O)CC)[C@@H]2CNC(=O)C2CC2)cc1	.	91	.	-	-
Cc1cc(C)c(S(=O)(=O)NCC23C=CC(O2)C2C(=O)N(c4ccccc4)C(=O)C23)c(C)c1 (stereo unspecified)	-	-	43	-	-
Cc1ccc(S(=O)(=O)N2CCN(C(C)CC(=O)O)CC2)cc1 (stereo unspecified)	-	-	.	-	-
C/C=C/c1ccc([C@@H]2[C@@H](CNC(=O)c3ccccc3)N(C(C)=O)[C@H]2CO)cc1	.	81	.	-	-
COc1ccc(-c2[nH]ncc2CNC(C)CCn2cccn2)cc1F (stereo unspecified)	-	-	51	-	-
Cc1noc(C)c1S(=O)(=O)Nc1ccc2c(c1)C(=O)N([C@H](C)CO)C[C@H](C)[C@@H](CN(C)Cc1ccc3c(c1)OCO3)OCCCC[C@@H](C)O2	.	-	.	-	-
Cc1ccc(S(=O)(=O)NCC[C@@H]2CC[C@@H](NC(=O)c3cnccn3)[C@H](CO)O2)cc1	.	-	.	-	101[16.7 µM]
C[C@@H]1CCCCO[C@H](CN(C)C(=O)CCCN(C)C)[C@H](C)CN([C@H](C)CO)C(=O)c2cc(NC(=O)c3ccccc3)ccc2O1	.	-	.	-	-
Cc1cc(C(=O)COC(=O)C2CCN(C(=O)c3ccc(Cl)cc3)CC2)c(C)n1CC1CCCO1 (stereo unspecified)	-	.	66	.	.
C[C@@H]1CN([C@H](C)CO)C(=O)c2cc(NC(=O)Nc3ccc4c(c3)OCO4)ccc2O[C@H]1CN(C)S(=O)(=O)c1ccccc1	.	-	.	-	-
O=C(NCc1nnc(SCC(=O)N2CCCCCC2)o1)c1ccccc1F	-	-	-	-	-
C[C@@H](O)C#Cc1ccc([C@@H]2[C@H]3CN(CC4CC4)CCCCN3[C@H]2CO)cc1	.	115	.	-	-
COc1ccccc1NC(=O)Nc1ccc2c(c1)C(=O)N(C)C[C@H](OC)[C@@H](C)CN[C@@H](C)CO2	.	-	.	-	.
